Experiments:
tyrosinase [1] = conditions: tyrosinase inhibition; cited from earlier work
mushroom tyrosinase = experiment: Tyrosinase inhibitory assay; type: biochemical; conditions: for % inhibition at 50 μM: 50 μM compound, L-DOPA substrate; for IC50: read-out: IC50 (μM) ± RSD, L-DOPA substrate, means ± RSD
[2] = Antioxidant activity, DPPH assay; conditions: for % inhibition at 200 μM: 200 μM compound; for IC50: read-out: IC50(μM) ± RSD
tyrosinase [3] = experiment: Enzyme kinetic studies; type: biochemical; conditions: Lineweaver-Burk plot; L-DOPA 0-1.5 mM; inhibitor 5-80 μM
Method in brief: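 Mushroom tyrosinase with L-DOPA as substrate, tested across several inhibitor concentrations. Reaction rates were plotted as 1/V against 1/[S] (Lineweaver–Burk double-reciprocal plot) to assign the inhibition type. Km was read from this plot.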

SMILES	% inhibition at 50 μM (mushroom tyrosinase)	% inhibition at 200 μM [2]	IC50 (mushroom tyrosinase)	other results
O=c1cc(/C=C/c2cc(=O)c(O)co2)occ1O [B, (E)-6,6'-(ethene-1,2-diyl)bis(3-hydroxy-4H-pyran-4-one)]	–	–	–	IC50 (tyrosinase [1]): 3.63 µM
O=c1cc(CO)oc(C(Nc2ccccn2)c2ccccc2)c1O (stereo not drawn) [Compound 4a, 3-Hydroxy-6-(hydroxymethyl)-2-(phenyl(pyridin-2-ylamino)methyl)-4H-pyran-4-one]	29.14 ± 2.86%	20.86 ± 4.41%	–	–
O=c1cc(CO)oc(C(Nc2ccccn2)c2ccccc2F)c1O (stereo not drawn) [Compound 4b, 2-((2-Fluorophenyl)(pyridin-2-ylamino)methyl)-3-hydroxy-6-(hydroxymethyl)-4H-pyran-4-one]	59.42 ± 5.71%	14.09 ± 4.10%	28.2 ± 3.63 µM	–
O=c1cc(CO)oc(C(Nc2ccccn2)c2cccc(F)c2)c1O (stereo not drawn) [Compound 4c, 2-((3-Fluorophenyl)(pyridin-2-ylamino)methyl)-3-hydroxy-6-(hydroxymethyl)-4H-pyran-4-one]	28.47 ± 1.59%	18.65 ± 3.05%	–	–
O=c1cc(CO)oc(C(Nc2ccccn2)c2ccccc2Cl)c1O (stereo not drawn) [Compound 4d, 2-((2-Chlorophenyl)(pyridin-2-ylamino)methyl)-3-hydroxy-6-(hydroxymethyl)-4H-pyran-4-one]	60.35 ± 1.43%	19.49 ± 3.98%	22.4 ± 3.34 µM	–
O=c1cc(CO)oc(C(Nc2ccccn2)c2cccc(Cl)c2)c1O (stereo not drawn) [Compound 4e, 2-((3-Chlorophenyl)(pyridin-2-ylamino)methyl)-3-hydroxy-6-(hydroxymethyl)-4H-pyran-4-one]	50.57 ± 2.65%	17.21 ± 4.01%	44.7 ± 3.59 µM	–
O=c1cc(CO)oc(C(Nc2ccccn2)c2ccccc2Br)c1O (stereo not drawn) [Compound 4f, 2-((2-Bromophenyl)(pyridin-2-ylamino)methyl)-3-hydroxy-6-(hydroxymethyl)-4H-pyran-4-one]	60.85 ± 4.29%	13.03 ± 2.86%	23.4 ± 4.19 µM	–
O=c1cc(CO)oc(C(Nc2ccccn2)c2cccc(Br)c2)c1O (stereo not drawn) [Compound 4g, 2-((3-Bromophenyl)(pyridin-2-ylamino)methyl)-3-hydroxy-6-(hydroxymethyl)-4H-pyran-4-one]	33.71 ± 4.88%	18.44 ± 1.54%	–	–
O=c1cc(CO)oc(C(Nc2ccccn2)c2cccc([N+](=O)[O-])c2)c1O (stereo not drawn) [Compound 4h, 3-Hydroxy-6-(hydroxymethyl)-2-((3-nitrophenyl)(pyridin-2-ylamino)methyl)-4H-pyran-4-one]	74.85 ± 4.26%	–	20.4 ± 2.15 µM	Mode of inhibition (tyrosinase [3]): uncompetitive; % inhibition at 200 μM ([2]; 200 µM): 37.27 ± 5.42%
COc1ccc(C(Nc2ccccn2)c2oc(CO)cc(=O)c2O)cc1[N+](=O)[O-] (stereo not drawn) [Compound 4i, 3-Hydroxy-6-(hydroxymethyl)-2-((4-methoxy-3-nitrophenyl)(pyridin-2-ylamino)methyl)-4H-pyran-4-one]	56.57 ± 3.84%	64.24 ± 3.39%	30.9 ± 4.13 µM	IC50 [2]: 121 ± 10.4 µM
Cc1cccc(C(Nc2ccccn2)c2oc(CO)cc(=O)c2O)c1 (stereo not drawn) [Compound 4j, 3-Hydroxy-6-(hydroxymethyl)-2-((pyridin-2-ylamino)(m-tolyl)methyl)-4H-pyran-4-one]	–	17.90 ± 6.77%	> 50 µM	% inhibition at 50 μM (mushroom tyrosinase; 50 µM): 16.85 ± 3.14%
Cc1ccc(C(Nc2ccccn2)c2oc(CO)cc(=O)c2O)cc1 (stereo not drawn) [Compound 4k, 3-Hydroxy-6-(hydroxymethyl)-2-((pyridin-2-ylamino)(p-tolyl)methyl)-4H-pyran-4-one]	22.28 ± 4.52%	26.96 ± 2.54%	> 50 µM	–
COc1cccc(C(Nc2ccccn2)c2oc(CO)cc(=O)c2O)c1O (stereo not drawn) [Compound 4l, 3-Hydroxy-2-((2-hydroxy-3-methoxyphenyl)(pyridin-2-ylamino)methyl)-6-(hydroxymethyl)-4H-pyran-4-one]	52.07 ± 5.27%	30.61 ± 5.76%	37.1 ± 5.42 µM	–
O=c1cc(CO)oc(C(Nc2ccccn2)c2ccc(COc3ccccc3)cc2)c1O (stereo not drawn) [Compound 4m, 3-Hydroxy-6-(hydroxymethyl)-2-((4-(phenoxymethyl)phenyl)(pyridin-2-ylamino)methyl)-4H-pyran-4-one]	35.42 ± 2.43%	23.30 ± 5.17%	–	–
O=c1c(O)c(-c2ccc(O)c(O)c2)oc2cc(O)cc(O)c12 [Quercetin, reference compound]	–	–	–	IC50 [2]: 18.6 ± 2.19 µM
